A selection: hits, their analogues and other compounds. The true share with any hit is near 2.9%.
CHO parental Ca – counter-screen for OX1R antagonists: effect in parental CHO cells | hit rate 0.63% among 330,000 | inhibition, % at 5.6 µM | parental CHO-K1, ATP-induced calcium, Fluo-8 fluorescence | AID 463079;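 active means inhibition above that plate's mean sample inhibition plus 3 SD, cut at about 26% in these data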;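 further: 0% = ATP-challenged DMSO wells and 100% = DMSO wells without ATP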
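Material: parental CHO cells / Compound: single nominal dose of 5.6 µM per compound / Signal: Fluo-8 fluorescence / Replicates: singlicate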
M1 PAM parental – M1 PAM counterscreen hit in parental CHO-K1 cells | ATP EC20, Fluo-8 calcium fluorescence; 0% at ATP EC20, 100% at ATP max | activation, % at 3 µM | hit rate 0.02% among 360,000;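 active means activation above the run cutoff, the mean activation of all test compounds plus 3 SD, cut at about 40% in these data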;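 further: peak over basal fluorescence ratio in a 140 s read after ATP addition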
OX1R antag-1 – OX1R (human) antagonism; hit rate 1.8% among 330,000; inhibition, % at 6.6 µM; AID 485270; OX1R-expressing cells, FRET antagonist read-out; in the data active means inhibition mostly above about 38%, no sharp cut-off; inactive means mostly below about 40%;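 further: 0% = agonist challenge alone and 100% = reference antagonist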
Target sequence (O43613 whole entry, looked up): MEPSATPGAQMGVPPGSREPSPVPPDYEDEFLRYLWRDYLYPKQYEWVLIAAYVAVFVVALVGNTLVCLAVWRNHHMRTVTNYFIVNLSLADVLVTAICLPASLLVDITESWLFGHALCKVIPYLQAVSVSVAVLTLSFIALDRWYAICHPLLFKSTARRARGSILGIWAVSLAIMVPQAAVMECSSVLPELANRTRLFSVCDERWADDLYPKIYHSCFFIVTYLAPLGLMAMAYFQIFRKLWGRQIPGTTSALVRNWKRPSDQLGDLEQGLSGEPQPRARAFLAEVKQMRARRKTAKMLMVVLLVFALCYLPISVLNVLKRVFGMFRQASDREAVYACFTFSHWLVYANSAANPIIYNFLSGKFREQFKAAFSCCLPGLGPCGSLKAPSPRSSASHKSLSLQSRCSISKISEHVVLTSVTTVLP
OX1R antag-2 – human HCRTR1 antagonism; inhibition, % at 5 µM; CHO/OX1R cells, Fluo-8 calcium fluorescence, orexin A; O43613; AID 434989; hit rate 0.43% among 330,000;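 active means inhibition above its plate's threshold, mean inhibition of all tested compounds on the plate plus 3 SD, cut at about 37% in these data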;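 further: 0% = orexin A challenge wells and 100% = SB-334867-A antagonist wells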
CHO-K1 Ca antag – nonselective inhibitor or artifact in parental CHO-K1 cells; ATP-induced calcium, Fluo-8 fluorescence; inhibition, % at 3 µM; hit rate 0.6% among 360,000;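 active means inhibition above a per-plate cutoff, the plate's mean sample inhibition plus 3 SD, cut at about 24% in these data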;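 further: 0% = DMSO plus EC80 ATP and 100% = DMSO alone without ATP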
M1 ag parental – M1 agonist counterscreen hit in parental CHO-K1 cells; hit rate 0.48% among 360,000; activation, % at 3 µM; AID 602248; Fluo-8 calcium fluorescence; scaled to maximal ATP response, vehicle zero; in the data active means activation above about 15%;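 further: untransfected CHO-K1 host cells lacking M1 receptor as counterscreen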
* hit, by the source's call; · = not tested or not shown.

SMILES	CHO parental Ca	M1 PAM parental	OX1R antag-1	OX1R antag-2	CHO-K1 Ca antag	M1 ag parental
CCCCCCSc1ccc(-c2nc3ccc(C)cn3c2NCCCC)cc1OC	·	7	·	·	-17	1
CCOC(=O)CSC1=NC(=O)/C(=C\c2ccc(Cl)cc2)S1	-5	-13	72*	5	-1	3
Cc1ccc(C(=O)N2CCc3ccccc32)o1	-8	17	21	-2	-7	-1
CC1(C(=O)Nc2ccc3c(c2)OCO3)CCN1C(=O)CCc1cccs1 (stereo unspecified)	·	14	·	·	-2	1
Cc1ccc(S(=O)(=O)N(C)C)cc1NC(=O)Nc1c(-c2ccccc2)noc1C	-21	18	9	-24	-4	0
Cn1c(=O)c2c(nc(NN=C3CCCC3)n2C)n(C)c1=O	-11	3	48*	-19	-14	1
O=C(NCCO)c1ccc2c3n(nc2c1)-c1ccc(Cl)cc1CO3	-5	12	38	-11	-4	0
CCOc1ccccc1NC(=O)C1CCCCN1S(=O)(=O)c1ccccc1 (stereo unspecified)	-25	9	53*	33	-14	-1
Clc1ccc(C2=Nn3c(nnc3-c3cccnc3)SC2)s1	-6	-5	6	-21	27*	0
Cc1cccc(-c2noc(CN(C(=O)C(c3ccccc3)c3ccccc3)C(C)C)n2)c1	69*	25	43*	-9	0	6
Cc1cc(O)c(C(=O)/C=C/c2ccccc2O)c(=O)o1	·	9	·	·	24*	3
O=C1C=CC(=O)N1CCCCCCCCCCN1C(=O)C=CC1=O	·	19	·	·	-5	2
C1CC(=NN=C2CCSCC2)CCS1	·	24	·	·	-13	0
COc1cc(/C=C/C(=O)/C=C(O)/C=C/c2ccc(O)c(OC)c2)ccc1O	31	0	2	41	19	10
CN(C)c1ccc2c(c1)OC(N)=C(C#N)C2c1cccc(F)c1 (stereo unspecified)	9	11	12	15	8	17*
Cc1ccn2cc(-c3cccc(NC(=O)c4cccs4)c3)nc2c1	-20	-6	75*	-15	-13	2
CC(C)N(C(=S)Nc1ccc(S(=O)(=O)N2CCOCC2)cc1)c1ccccc1	-3	2	6	-10	-5	0
COc1ccc(Cl)cc1Cn1c(C)c(C(=O)NCc2cccc(C(F)(F)F)c2)sc1=O	·	2	·	·	24*	0
O=c1[nH]c(=S)[nH]c2c1C(C1CCCCC1)OC(C1CCCCC1)C2 (stereo unspecified)	·	14	·	·	-4	1
Cc1cc(C)c(NC(=O)CSc2nnc(CNC(=O)c3c(F)cccc3Cl)o2)c(C)c1	-9	21	1	-18	-12	3
CN(CC(=O)Nc1ccc2c(c1)OCCO2)S(=O)(=O)c1ccc(F)cc1	-13	13	6	-2	-18	2
CCOC(=O)C1CCCN(C(=O)c2cccc(S(=O)(=O)N3CCCC3)c2)C1 (stereo unspecified)	-13	10	10	-18	-16	3
O=C(CN1C(=O)/C(=C\c2ccccc2Br)Oc2ccccc21)NCCCN1CCOCC1	-24	-4	49*	19	-16	0
Cc1ccc2oc(-c3cccc(NC(=O)c4ccccn4)c3)nc2c1	-4	4	68*	-42	-5	1
COc1ccc(CNC(=O)c2sc(=O)n(Cc3ccccc3C)c2C)cc1	·	-9	·	·	6	17*
SMILES	CHO parental Ca	M1 PAM parental	OX1R antag-1	OX1R antag-2	CHO-K1 Ca antag	M1 ag parental
O=C(O)c1ccccc1Nc1ccc2nonc2c1[N+](=O)[O-]	·	17	·	·	-13	0
Brc1ccc(OCc2nnc3n2CCC3)cc1	-7	0	9	-2	21	1
O=C(CCC(=O)Nc1ccccc1Cl)NNC(=O)NC1CCCCC1	-6	3	17	-5	-8	0
Cc1sc2ncnc(NCc3ccco3)c2c1C	-10	1	34	5	2	5
N#Cc1c(-c2ccccc2)cc(-c2ccccc2)nc1SCCC(=O)O	8	-1	74*	-16	-5	3
COc1ccc(S(=O)(=O)N2CCCCC2)cc1	0	-5	7	9	27*	0
CCc1cc(C(=O)Cc2ccccn2)c(O)cc1O	-6	6	6	-12	-5	6
COc1ccccc1NCC(=O)N/N=C(\C)c1ccc(Br)s1	-9	3	9	-10	1	0
O=[N+]([O-])c1ccc(-c2ccc(C=Nc3cccc4ccccc34)o2)cc1	5	16	48*	-3	-28	1
COc1ccc(C(=O)Nc2nc(CC(=O)NCc3ccc(F)cc3)cs2)cc1	5	-13	4	-9	12	20*
Cc1c(C(=O)Nc2ccccn2)oc2c(Cl)cccc12	-47	11	34*	-25	-5	0
CN1CCN(C(=O)CC2C(=O)NCCN2Cc2ccc(-c3ccccc3)cc2)CC1 (stereo unspecified)	-10	-3	22	-12	-3	0
CC(C)(C)c1ccc(C(=O)NC(=S)NNC(=O)c2cccs2)cc1	31	-16	1	33	10	85*
Cc1ccc(NC(=O)c2c(C(F)(F)F)nn(C)c2SCc2ccc(Cl)cc2)cc1C	27	11	16	15	9	0
COc1ccc(CCNC(=O)c2cc(-c3ccccc3)c(N3CCOCC3)s2)cc1OC	-1	-6	23	-7	-1	4
CCN(CC)C(=O)c1[nH]cnc1C(=O)N[C@@H](Cc1ccccc1)C(=O)OC(C)(C)C	-15	-10	18	-9	0	0
COc1ccc(NC(=O)COc2ccc(N(C)S(=O)(=O)c3ccc(Cl)cc3)cc2)cc1OC	90*	-20	45*	51*	27*	14
COc1ccc(N2CCN(CC(=O)c3c[nH]c4ccccc34)CC2)cc1	5	-22	22	-3	24*	0
Cc1ccc(Cn2nnc(C(=O)Nc3cccc(C)c3C)c2N)cc1	26	3	3	37*	14	13
CSc1nsc(SC)c1NC(=O)Nc1ccccn1	-21	49*	-6	-4	-30	2
COc1ccc(-c2ccc(/C=C3/C(=N)N4C=CSC4=NC3=O)o2)c([N+](=O)[O-])c1	-3	11	64*	13	3	2
NC(N)=NS(=O)(=O)c1ccc(NC(=S)NC(=O)c2ccc(Br)cc2)cc1	5	1	11	5	-10	0
Cc1cc(C(=O)NN=C2CCCCCCC2)c2ccccc2n1	-14	-5	12	-14	42*	0
CC1CCCCC1NC(=O)CSc1nnc(C(F)(F)F)n1C (stereo unspecified)	·	9	·	·	-4	1

Screening results (PubChem)
